Mac1 fbg inh: inhibitors of human CD11b/CD18 binding to fibrinogen; P05107+P11215; K562 CD11b/CD18 adhesion to fibrinogen, ATPlite luminescence; Mn2+ added to activate the integrin; inhibition, % at 10 µM; 93,000 compounds, 0.54% hits;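 active means primary inhibition of 50% or more at 10 µM, then 40% or more on retest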
Target sequence (P05107 whole entry, looked up, other chains not shown): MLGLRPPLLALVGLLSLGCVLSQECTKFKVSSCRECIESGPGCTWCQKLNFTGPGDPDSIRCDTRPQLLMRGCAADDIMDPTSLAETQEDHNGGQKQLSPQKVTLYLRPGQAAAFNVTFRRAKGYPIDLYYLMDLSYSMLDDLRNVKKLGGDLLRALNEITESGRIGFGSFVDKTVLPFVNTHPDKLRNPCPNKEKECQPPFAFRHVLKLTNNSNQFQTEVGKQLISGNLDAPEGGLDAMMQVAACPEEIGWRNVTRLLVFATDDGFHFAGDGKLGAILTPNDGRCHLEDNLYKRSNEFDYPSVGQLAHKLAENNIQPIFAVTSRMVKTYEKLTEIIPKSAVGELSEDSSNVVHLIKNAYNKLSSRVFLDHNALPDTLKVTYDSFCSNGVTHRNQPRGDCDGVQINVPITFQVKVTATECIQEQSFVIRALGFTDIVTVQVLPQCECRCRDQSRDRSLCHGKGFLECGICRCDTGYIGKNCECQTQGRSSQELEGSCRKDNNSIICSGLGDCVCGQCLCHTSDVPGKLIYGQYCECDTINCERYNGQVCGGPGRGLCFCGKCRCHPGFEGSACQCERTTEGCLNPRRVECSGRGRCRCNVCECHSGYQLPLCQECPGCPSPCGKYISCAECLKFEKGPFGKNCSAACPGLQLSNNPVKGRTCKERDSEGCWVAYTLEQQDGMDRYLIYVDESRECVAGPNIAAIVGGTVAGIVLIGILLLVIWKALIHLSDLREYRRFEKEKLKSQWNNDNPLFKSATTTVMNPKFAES
E coli WT exp: growth inhibitors of E. coli BW25113 wild type; OD600 absorbance; growth inhibition, % at 100 µM; 98,000 compounds, 0.15% hits;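 active means growth inhibition above about 50% at one test dose, limit read from the data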;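 further: growth measured after 20 h incubation at 37 °C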
tolC growth inh: blocks growth of E. coli BW25113 tolC mutant. OD615. 65,000 compounds, 2.2% hits. AID 573. growth inhibition, % at 10 µM (by protocol);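 active means growth inhibition at or above a cutoff equal to the mean over every tested compound plus 3 SD, cut at about 60% in these data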;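 further: growth measured after 20 h incubation at 37 °C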
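test system = E. coli BW25113 ΔtolC::kan bacteria | medium = LB with kanamycin 50 µg/mL | signal = OD at 615 nm | schedule = 37 °C, 20 h exposure | evaluation = % inhibition of E. coli growth | compound dosing = one dose of 10 µM final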
Phagocytosis inh: inhibitors of macrophage phagocytosis | J774A.1 macrophage IgG-bead phagocytosis, imaging | inhibition, % at 5 µM | 110,000 compounds, 0.07% hits | AID 1029;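 active means inhibition above the mean of the plate negative controls plus 5 SD, cut at about 13% in these data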;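 further: phagocytic index as fraction of beads internalized from green versus red external bead signal; plate controls were DMSO negative control for no effect and cytochalasin-D positive control for full effect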
Mac1 fbg enh: enhancers of human CD11b/CD18 binding to fibrinogen | K562 CD11b/CD18 adhesion to fibrinogen, ATPlite luminescence | AID 1499 | 93,000 compounds, 0.07% hits | P05107+P11215 | activation, % at 10 µM;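 active means 10 µM primary screen giving 50% or more activity, confirmed by 40% or more on retest at that dose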
* marks the source's active call; other numbers are inactive results; x = not tested or not shown; [ ] = remark or other dose. The entries come from a sample that favours hits as a whole.

SMILES | Mac1 fbg inh | E coli WT exp | tolC growth inh | Phagocytosis inh | Mac1 fbg enh
O=C(Nc1ccc(Cl)c(Cl)c1)N1CC=CCC1 | 4 | -6 | 24 | -1 | -4
CN1C(=O)CSC1=NCC12CC3CC(CC(C3)C1)C2 | -8 | -2 | x | -2 | -4
CCSc1nnc(NC(=O)c2c(-c3ccccc3Cl)noc2C)s1 | 24 | 6 | 22 | 3 | -2
Cc1ccc2c(c1)c1c3n2CCCN(Cc2ccccc2)C3CCC1 (centres undefined) | -1 | -10 | x | 38*[artifact] | 2
COc1ccc(/C=C(\C#N)C(=O)OCC(=O)Nc2c(C)cccc2C(C)C)cc1 | x | x | x | 1 | x
O=C(NNC1=C(C(=O)C(F)(F)F)CCC1)c1cccc(Cl)c1 | 99* | 32 | x | -3 | -7
CCc1nc(N2CCC(C)CC2)c2oc3ccccc3c2n1 | 23 | 2 | 100* | 1 | 2
CCOC(=O)C1=C(Cc2ccc(C)cc2)C(=O)c2ccccc2C1=O | 90* | -18 | x | 0 | -7
O=C(N1CCN(c2ccccn2)CC1)C(Cl)(Cl)Cl | x | x | x | 2 | x
CCCC12CN3CCN(CC(C3)/C1=N\NC(=O)c1ccc(C(C)(C)C)cc1)C2 | x | x | x | -3 | x
CCOc1ccccc1N1CCN(C(=O)CCCc2nc3ccccc3s2)CC1 | 2 | x | x | -12 | 8
CNc1ccc(/C=C/C(=O)c2cccc3ccccc23)cc1[N+](=O)[O-] | x | x | x | -3 | x
Cc1cccn2c(=O)c3cc(C(=O)NCc4ccco4)c(=N)n(CCc4ccccc4)c3nc12 | x | x | 65* | x | x
COc1ccc(S(=O)(=O)Nc2ccc(N(C)C(C)=O)cc2)cc1 | -24 | -5 | x | 192* | 0
c1ccc(CCc2ccccc2-c2nc(-c3cccnc3)no2)cc1 | -15 | -12 | 73* | 1 | 9
O=C(N1CCN(c2ccccn2)CC1)N1c2ccccc2Sc2ccccc21 | -29 | -2 | 62* | -2 | 2
Cc1ccc2[nH]c3c(NCc4ccco4)ncnc3c2c1 | 76* | 30 | 40 | 0 | -7
CCN1C(=O)CSC1=NC1C2CC3CC(C2)CC1C3 (centres undefined) | 15 | 7 | 88* | 1 | 0
CCn1cc(C(=O)NCc2ccccn2)c(=O)c2cc(F)c(N3CCN(C)CC3)cc21 | -2 | 100* | 13 | -2 | 2
CCOC(=O)c1cnc2c(-c3cccc(Br)c3)cnn2c1C | 1 | x | x | -2 | 5
CCCn1c(-c2cccs2)nc2nc3ccccc3nc21 | 2 | -3 | x | -3 | 4
O=C(c1cc2nc(-c3ccco3)cc(C(F)(F)F)n2n1)N1CCN(c2ccccc2)CC1 | -6 | -7 | 71* | 0 | 3
O=C(CSc1nnc(Cc2cccs2)n1Cc1ccco1)Nc1ccc(Cl)cc1Cl | 0 | -24 | 95* | -2 | -1
COc1cccc(OCC(=O)N(Cc2nc(-c3ccc(Cl)cc3)no2)C(C)C)c1 | 5 | -5 | 63* | 1 | 4
CCn1c2ccccc2c2nnc(SCC(N)=O)nc21 | -1 | 4 | x | 0 | -2
SMILES | Mac1 fbg inh | E coli WT exp | tolC growth inh | Phagocytosis inh | Mac1 fbg enh
CCOc1cc(Br)ccc1S(=O)(=O)N1CC(C)OC(C)C1 (centres undefined) | 11 | 0 | x | 1 | -4
CCN(C1CCCCC1)S(=O)(=O)c1cc(C)ccc1OC | -4 | 9 | 42 | -1 | 2
CCCCCOc1ccccc1C(=O)NCCC(=O)O | x | 1 | x | x | x
Cc1cc(S(=O)(=O)N2CCN(c3c(C)cccc3C)CC2)ccc1F | 8 | -23 | 47 | 2 | 37
COc1ccc(NC(=O)Cc2coc3ccc4ccccc4c23)cc1S(=O)(=O)N1CCOCC1 | x | x | x | -11 | x
COc1ccc(C(=O)NNC(=S)NC(=O)c2ccco2)cc1 | x | 80* | x | x | x
Cc1ccc(S(=O)(=O)Nc2nc3ccccc3s2)cc1 | 5 | -1 | x | 0 | -2
CC1CCCN(S(=O)(=O)c2ccc(NC(=O)Cn3nnc(-c4ccccc4F)n3)cc2)C1 (centres undefined) | 4 | -11 | 64* | -1 | 12
COC(=O)c1c(NC(=O)COC(=O)[C@@H](NS(=O)(=O)c2ccc(C)cc2)C(C)C)sc2c1CCC2 | x | x | x | 7 | x
N#C/C(=C\c1ccc[nH]1)Sc1nc2ccccc2s1 | 13 | 12 | 100* | -1 | 5
c1ccc2c(-c3nc(-c4ccncc4)no3)cccc2c1 | -10 | 0 | 4 | 1 | -4
CN(C(=O)COC(=O)c1cc(NS(=O)(=O)c2cc([N+](=O)[O-])ccc2Cl)ccc1O)C1CCCCC1 | x | x | x | -4 | x
Cc1ccc(N=C2NC(=O)/C(=C/c3cn(C)c4ccccc34)S2)cc1C | x | x | x | -5 | x
O=C(CSc1nnc(Cc2ccccc2)n1Cc1ccco1)NC12CC3CC(CC(C3)C1)C2 | 9 | -9 | 83* | 1 | 35
COc1cccc(C(=O)N2CCN(C(=O)c3cccc(F)c3)CC2)c1 | x | -3 | -7 | x | x
COc1cccc(-c2nnc(NC(=O)c3ccc(S(=O)(=O)N4CC(C)OC(C)C4)cc3)o2)c1 (centres undefined) | -22 | 0 | 98* | -1 | 4
Cc1ccc(NC(=O)c2nnn(-c3cc(C)cc(C)c3)c2N)cc1 | 0 | -10 | 67* | 1 | 1
O=C(N/N=C/c1cccnc1)C(O)c1ccccc1 (centres undefined) | x | x | x | 3 | x
Cc1ccc(C)c(C(=O)N(Cc2nc(-c3ccc(Cl)cc3)no2)C(C)C)c1 | 41 | -23 | 77* | 0 | -2
O=C(c1cccc(F)c1)N1CCN(C(=O)c2cc(-c3ccc(Cl)cc3Cl)on2)CC1 | 11 | -14 | 64* | 0 | 6
O=C(c1ccco1)N1CCN(c2ncnc3c2[nH]c2ccc(Br)cc23)CC1 | -5 | -7 | 65* | x | 3
Cc1ccc(-n2nc3c(c2NC(=O)c2c(-c4ccccc4Cl)noc2C)CSC3)cc1 | 1 | -7 | 16 | 0 | 72*
CCc1ccc(NC(=O)C(C)OC(=O)c2cccc(S(=O)(=O)N3CCc4ccccc4C3)c2)cc1 (centres undefined) | 23 | x | x | -4 | 2
COc1ccc(-c2[nH]c(-c3cccc(OC)c3)nc2SCC(=O)NCc2ccco2)cc1 | 1 | -23 | 67* | 0 | 0
O=[N+]([O-])c1cc([N+](=O)[O-])c2cccnc2c1Oc1ccccc1O | 90* | x | x | -3 | -10
SMILES | Mac1 fbg inh | E coli WT exp | tolC growth inh | Phagocytosis inh | Mac1 fbg enh
Cc1cccn2c(=O)c3cc(C(=O)NCc4ccco4)c(=N)n(C(C)C)c3nc12 | 0 | 10 | 0 | 3 | 1
C=C(C)COc1ccc(-c2[nH]ncc2-c2ccccc2OC)c(O)c1 | 17 | 26 | 38 | 0 | -1
N#Cc1c(Cl)nc(SCc2ccccc2)nc1-c1ccccc1 | 74* | 12 | x | 7 | -10
Cc1ccc(S(=O)(=O)Nc2ccc(C(=O)OCC(=O)N(CCC#N)c3ccccc3)cc2)cc1C | x | x | x | -10 | x
Cc1ccc(C)c(C(=O)CSc2n[nH]c(-c3ccncc3)n2)c1 | -2 | 4 | 99* | 0 | -2
O=C1c2oc3ccccc3c(=O)c2C(c2cccc(Br)c2)N1Cc1ccco1 (centres undefined) | -3 | -1 | -25 | 2 | 60*
